Activity calls are given as the source filed them. The calls are words filed in the database; no cut-off is given here.
Columns and labels:
SH-SY5Y [1] = test: Cytotoxicity against human SH-SY5Y cells assessed as cell viability after 48 hrs by MTT assay; assay type: functional, cell-based
How it was run: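 SH-SY5Y cells incubated with compound for 48 h and viability measured by MTT. Values are mean ± SEM of 8-12 determinations.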

SH-SY5Y [2] = test: Cytotoxicity against human SH-SY5Y cells assessed as reduction of total cellular NAD(P) level at 1 uM relative to control; assay type: functional; design: scale not given: the % may be the effect or the level left
SH-SY5Y [3] = test: Cytotoxicity against human SH-SY5Y cells assessed as reduction of total cellular NAD(P) level at 300 nM relative to control; assay type: functional; design: scale not given: the % may be the effect or the level left
How it was run: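 Total cellular NAD levels in SH-SY5Y cells screened at a single fixed concentration of 300 nM. Expressed relative to control, n = 10.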

SH-SY5Y [4] = test: Induction of autophagy in human SH-SY5Y cells assessed as LC3/phosphotidylethanolamine coupling after 40 hrs by Western blot analysis; assay type: functional, cell-based
How it was run: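 Western blot of LC3-I and LC3-II, with tubulin as reference, in untreated and treated cells exposed to 10 nM compound. Six independent experiments were run, using two LC3 antibodies from different sources.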

SH-SY5Y [5] = test: Cytotoxicity against human SH-SY5Y cells assessed as reduction of total cellular NAD(P) level; assay type: functional, cell-based
SH-SY5Y [6] = test: Cytotoxicity against human SH-SY5Y cells assessed as cell viability after 48 hrs by MTT assay relative to control in presence of nicotinamide; assay type: functional

SMILES	IC50 (SH-SY5Y [1])	Activity (SH-SY5Y [2])	Activity (SH-SY5Y [3])	Activity (SH-SY5Y [4])	IC50 (SH-SY5Y [5])	Activity (SH-SY5Y [6])
O=C(CCCCCCn1cc(-c2cccnc2)nn1)Nc1ccccc1Oc1ccccc1	120 nM	24.7%	81.3%			
O=C(CCCCCCCn1cc(-c2cccnc2)nn1)Nc1ccccc1Cc1ccccc1	72 nM	30%	75.2%			
COc1ccccc1NC(=O)CCCCCCn1cc(-c2cccnc2)nn1			87.9%			
O=C(/C=C/c1cccnc1)NCCCCC1CCN(C(=O)c2ccccc2)CC1 [DAPORINAD]	1.7 nM			Active	0.5 nM	
O=C(CCCCCCn1cc(-c2cccnc2)nn1)Nc1ccccc1Cl	205 nM		79.5%			
O=C(CCCCCCCn1cc(-c2cccnc2)nn1)Oc1ccccc1-c1ccccc1			74.7%			
O=C(CCCCCCCCn1cc(-c2cccnc2)nn1)Nc1ccccc1Cc1ccccc1	82 nM	13.1%	74.7%			
O=C(CCCCCCn1cc(-c2cccnc2)nn1)Nc1ccccc1-c1ccccc1	56 nM	26.2%	88.2%			
O=C(CCCCCCCn1cc(-c2cccnc2)nn1)NCC(c1ccccc1)c1ccccc1	97 nM	23%	11%		49.2 nM	
O=C(CCCCCCCCn1cc(-c2cccnc2)nn1)Nc1ccccc1-c1ccccc1	14.6 nM	13%	35.6%		84.4 nM	
O=C(CCCCCCCn1cc(-c2cccnc2)nn1)n1c2ccccc2c2ccccc21	37.4 nM		12%		17.1 nM	
O=C(CCCCCCCCn1cc(-c2cccnc2)nn1)Nc1ccccc1Oc1ccccc1	78 nM	22.6%	79.5%			
NC(=O)c1cccnc1 [NIACINAMIDE]						31%
O=C(CCCCCCn1cc(-c2cccnc2)nn1)Nc1ccccc1Cc1ccccc1		28%	86.1%			
O=C(CCCCCCCn1cc(-c2cccnc2)nn1)Nc1ccccc1Oc1ccccc1	37 nM	17.7%	87.9%			
O=C(CCCCCCCCn1cc(-c2cccnc2)nn1)NCC(c1ccccc1)c1ccccc1	157 nM	32.3%	77.3%			
N#CCCCc1cn(-c2ccncc2)nn1		31%	87.8%			
O=C(CCCCCCn1cc(-c2cccnc2)nn1)NCC(c1ccccc1)c1ccccc1		16.8%	83.8%			

Source: ChEMBL document CHEMBL1154743, “A novel potent nicotinamide phosphoribosyltransferase inhibitor synthesized via click chemistry” (J Med Chem, 2010)
